Source: article PMC3604185 (Biochemical pharmacology, 2013)
Where “and” joins values, the source holds several entries; their conditions need not be identical. Equal entries are not always repeated. Values belong to the compound of their own block, whether it stands above or below them.

Tests used:
mA3AR [1] = biological target: T1, mA3AR (Mus musculus, UniProt Q61618); assay: FCM binding
T1 sequence (Q61618 1-319): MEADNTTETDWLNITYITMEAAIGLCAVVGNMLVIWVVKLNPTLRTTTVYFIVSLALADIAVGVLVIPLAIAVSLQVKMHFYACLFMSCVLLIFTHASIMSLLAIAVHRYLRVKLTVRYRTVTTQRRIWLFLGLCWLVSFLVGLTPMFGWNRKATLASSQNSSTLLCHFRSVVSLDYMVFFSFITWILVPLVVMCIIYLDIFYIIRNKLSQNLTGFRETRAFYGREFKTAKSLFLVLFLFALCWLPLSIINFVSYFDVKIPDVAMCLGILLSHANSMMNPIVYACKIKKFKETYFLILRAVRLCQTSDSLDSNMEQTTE
Summary of the method: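 HEK293 cells stably expressing mouse A3AR, grown in DMEM with 10% FBS and 0.6 mg/ml G418. Cells were incubated with fluorescent agonist (5–1,000 nM) at 37 °C for varied times. […] Cells were washed in ice-cold PBS and detached with 0.2% EDTA. MFI was read in FL-4 (635 nm laser) and fitted by non-linear least squares.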

hA3AR [2] = biological target: T2, hA3AR (Homo sapiens, UniProt P0DMS8); assay: FCM of MRS5704 in AR-expressing HEK293 cells; assay type: binding
T2 sequence (P0DMS8 1-318): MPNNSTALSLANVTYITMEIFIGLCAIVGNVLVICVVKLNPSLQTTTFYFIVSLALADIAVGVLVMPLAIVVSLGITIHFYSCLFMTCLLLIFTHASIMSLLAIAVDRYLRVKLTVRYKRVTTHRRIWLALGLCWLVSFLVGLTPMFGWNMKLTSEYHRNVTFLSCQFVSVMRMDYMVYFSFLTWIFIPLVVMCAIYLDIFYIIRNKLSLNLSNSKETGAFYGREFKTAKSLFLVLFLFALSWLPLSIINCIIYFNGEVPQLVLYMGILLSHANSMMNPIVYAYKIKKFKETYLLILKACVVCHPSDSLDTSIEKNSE

mA3AR [3] = biological target: T1, mA3AR; assay type: binding; settings: read-out: Ki, A3AR (mouse), n = 3-4
Summary of the method: (§1)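 Membranes from HEK293 cells stably expressing the mouse receptor were used in a competition assay following the human-receptor protocol. Test compound at increasing concentrations was incubated with radioligand and membranes in 50 mM Tris-HCl, pH 7.5, with 10 mM MgCl2, at 25 °C for 60 min. Bound and free were separated by GF/B filtration with ice-cold Tris washes. […] Ki was calculated from IC50 by nonlinear fitting.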

mA1AR [4] = biological target: T3, mA1AR (Mus musculus, UniProt Q60612); assay type: binding; settings: read-out: Ki, A1AR (mouse), n = 3-4
T3 sequence (Q60612 1-326): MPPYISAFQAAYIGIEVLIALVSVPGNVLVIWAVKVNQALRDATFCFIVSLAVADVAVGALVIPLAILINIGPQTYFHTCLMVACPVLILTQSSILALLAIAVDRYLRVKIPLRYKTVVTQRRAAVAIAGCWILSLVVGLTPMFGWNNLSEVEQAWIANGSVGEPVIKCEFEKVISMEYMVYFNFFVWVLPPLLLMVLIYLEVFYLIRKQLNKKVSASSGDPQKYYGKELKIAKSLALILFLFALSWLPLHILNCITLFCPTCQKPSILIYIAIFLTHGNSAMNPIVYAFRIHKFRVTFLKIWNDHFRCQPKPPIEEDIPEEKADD
Summary of the method: as §1

mA2BAR = biological target: T4, mA2BAR (Mus musculus, UniProt Q60614); assay: FCM binding in HEK293 cells expressing mA2BAR; settings: 1 µM, 2 h
T4 sequence (Q60614 1-332): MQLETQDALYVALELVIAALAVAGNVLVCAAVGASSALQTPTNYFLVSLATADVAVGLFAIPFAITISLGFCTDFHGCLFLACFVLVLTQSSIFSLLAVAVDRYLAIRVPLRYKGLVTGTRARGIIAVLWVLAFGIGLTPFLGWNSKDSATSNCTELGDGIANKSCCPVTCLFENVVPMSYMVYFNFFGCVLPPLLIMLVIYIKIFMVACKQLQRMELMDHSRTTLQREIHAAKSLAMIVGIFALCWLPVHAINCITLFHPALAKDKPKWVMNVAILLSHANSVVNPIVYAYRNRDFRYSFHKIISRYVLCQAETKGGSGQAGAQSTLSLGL
Summary of the method: (§2)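 Stable HEK293 lines expressing the mouse receptor were grown in DMEM with 10% FBS, 2 mM L-glutamine, penicillin/streptomycin and 0.6 mg/ml G418, then plated for 24 h at 37 °C, 5% CO2. At about 80% confluency, the fluorescent agonist (range 5–1000 nM) was added in fresh medium at 37 °C. Cells were then washed in ice-cold PBS, detached with 0.2% EDTA, spun twice at 400 × g and resuspended in PBS. MFI was read by flow cytometry (635 nm laser, FL-4, log mode).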

hA2AAR = hA2AAR (Homo sapiens, UniProt P29274); settings: read-out: Ki, A2AAR, ref [21],[22]; cited from earlier work
mA2AAR [5] = biological target: T5, mA2AAR (Mus musculus, UniProt Q60613); assay type: binding; settings: read-out: Ki, A2AAR (mouse), n = 3-4
Summary of the method: as §1

mA2AAR [6] = biological target: T5, mA2AAR; assay: FCM binding in HEK293 cells expressing mA2AAR; settings: 1 µM, 2 h
Summary of the method: as §2

mA1AR [7] = biological target: T3, mA1AR; assay: FCM binding in HEK293 cells expressing mA1AR; settings: 1 µM, 2 h
Summary of the method: as §2

hA1AR = biological target: T6, hA1AR (Homo sapiens, UniProt P30542); settings: inhibition of radioligand binding at 10 µM, ref [19],[21],[22]; cited from earlier work
T6 sequence (P30542 1-326): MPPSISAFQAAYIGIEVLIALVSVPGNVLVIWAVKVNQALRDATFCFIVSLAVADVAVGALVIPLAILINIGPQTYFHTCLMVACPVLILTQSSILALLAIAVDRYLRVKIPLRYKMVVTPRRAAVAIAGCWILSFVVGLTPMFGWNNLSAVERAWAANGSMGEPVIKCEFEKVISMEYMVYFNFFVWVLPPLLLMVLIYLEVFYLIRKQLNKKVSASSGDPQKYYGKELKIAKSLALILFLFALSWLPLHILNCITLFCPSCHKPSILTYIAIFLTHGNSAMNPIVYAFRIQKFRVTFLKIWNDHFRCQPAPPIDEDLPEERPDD

hA3AR [8] = biological target: T2, hA3AR; assay: FCM competitive binding in hA3AR-CHO whole cells with MRS5218; settings: read-out: FCM binding at hA3AR, Ki, MRS5218 30 nM tracer, 60 min at 37 °C, 0.4 M sucrose

T5 sequence (Q60613 whole entry): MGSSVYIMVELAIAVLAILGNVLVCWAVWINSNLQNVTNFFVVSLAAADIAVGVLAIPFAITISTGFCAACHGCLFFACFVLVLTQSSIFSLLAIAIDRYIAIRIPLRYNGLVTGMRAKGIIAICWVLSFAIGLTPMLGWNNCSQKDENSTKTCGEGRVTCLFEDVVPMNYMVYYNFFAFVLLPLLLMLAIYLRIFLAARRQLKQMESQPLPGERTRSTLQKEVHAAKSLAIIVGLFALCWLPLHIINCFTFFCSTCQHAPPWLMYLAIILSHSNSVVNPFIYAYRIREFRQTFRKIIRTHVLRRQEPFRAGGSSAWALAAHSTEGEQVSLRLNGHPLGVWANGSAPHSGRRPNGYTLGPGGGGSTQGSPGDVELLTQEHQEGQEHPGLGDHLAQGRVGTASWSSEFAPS
Sequence of hA2AAR (P29274 whole entry): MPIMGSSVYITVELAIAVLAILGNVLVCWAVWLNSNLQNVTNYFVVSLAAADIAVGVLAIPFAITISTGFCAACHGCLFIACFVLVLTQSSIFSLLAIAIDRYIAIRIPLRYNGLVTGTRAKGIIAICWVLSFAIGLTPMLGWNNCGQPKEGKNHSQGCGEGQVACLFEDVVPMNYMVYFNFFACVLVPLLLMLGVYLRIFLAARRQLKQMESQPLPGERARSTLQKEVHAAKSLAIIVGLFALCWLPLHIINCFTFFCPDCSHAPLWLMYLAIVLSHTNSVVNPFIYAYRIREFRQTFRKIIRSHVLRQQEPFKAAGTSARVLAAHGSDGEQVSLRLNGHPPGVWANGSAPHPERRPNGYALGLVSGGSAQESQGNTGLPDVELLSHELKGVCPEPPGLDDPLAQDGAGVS

Compound: CNC(=O)[C@@]12C[C@@H]1[C@@H](n1cnc3c(NCc4cccc(Cl)c4)nc(C#Cc4ccc5ccc6cccc7ccc4c5c67)nc31)[C@H](O)[C@@H]2O [Compound 2, (1S,2R,3S,4R,5S)-4-(6-(3-chlorobenzylamino)-2-(pyren-1-ylethynyl)-9H-purin-9-yl)-2,3-dihydroxy-N-methylbicyclo[3.1.0]hexane-1-carboxamide]
specific fluorescent binding by FCM, mA3AR (mA3AR [1]; AR-expressing HEK293 cells): failed to show specific fluorescent binding
specific fluorescent binding by FCM, hA3AR (hA3AR [2]): failed to show specific fluorescent binding

Ki (mA3AR [3]): 261 ± 29 nM
Ki (mA1AR [4]): 143 nM
specific binding to mA2BAR-HEK293 cells (mA2BAR): became detectable
t1/2 of dissociation (mA3AR [1]; 5 nM for 2 h, then NECA (100 µM)): 39.4 ± 4.2 min
t1/2 of association (mA3AR [1]; 5 nM, listed as MRS5218): 38 min and 37.8 ± 2.9 min
Kd (mA3AR [1]; read-out: Kd app, saturation, whole cells, 2 h, absence of sucrose): 7.52 ± 0.49 nM
Bmax (mA3AR [1]; saturation, whole cells, 2 h, absence of sucrose): 99,420±18,110 MESF/cell
Ki (mA2AAR [5]): 717 ± 19 nM
specific binding to mA2AAR-HEK293 cells (mA2AAR [6]): not observed
specific binding to mA1AR-HEK293 cells (mA1AR [7]): not observed
Compound: (1′S,2′R,3′S,4′S,5′S)-4′-[6-(3-chlorobenzylamino)-2-(N-cyanine(β-aminoethylaminocarbonyl)-1-butynyl)-9-yl]-2′,3′-dihydroxybicyclo[3.1.0]hexane-1′-carboxylic acid N-methylamide [Compound 1]
specific labeling of mA3AR-HEK293 cells (mA3AR [1]; 50-300 nM, 2 h, nonspecific with 100 µM NECA): specifically labeled mA3AR-HEK293 cells versus cells expressing other AR subtypes
Ki (hA2AAR): 4730 nM
% inhibition, A1AR (hA1AR): h: 36%

Ki (hA3AR [8]): 88.4 ± 13.6 nM
Compound: OC[C@H]1O[C@@H](n2cnc3c(NC4CCCC4)ncnc32)[C@H](O)[C@@H]1O [CPA]
